Laboratory results published in ChEMBL document CHEMBL2034978, “Synthesis and evaluation of curcumin-related compounds for anticancer activity” (Eur J Med Chem, 2012).
Activity calls are given as the source filed them. The calls are words filed in the database; no cut-off is given here.

Assays:
[1] = molecular target: Mitogen-activated protein kinase; ERK1/ERK2 (Homo sapiens) (UniProt P27361+P28482); experiment: Inhibition of ERK1/2 phosphorylation in human PC3 cells at 0.5 uM after 24 hrs by Western blotting relative to beta-actin; assay type: cell-based; settings: PC-3
How it was run: (§1)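 PC-3 cells were seeded at 1 × 10⁵ cells/ml in 100 mm dishes, grown 24 h, then treated 24 h. Cells were lysed in Tris-HCl pH 7.4 buffer containing NaF, pyrophosphate, orthovanadate and Triton X-100, and lysates cleared at 12,000×g. Blots on PVDF were probed with anti-phospho-Akt or anti-phospho-Erk1/2, detected by ECL, quantified by optical density and normalized to β-actin.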

[2] = system: HT-29; experiment: Cytotoxicity against human HT-29 cells after 72 hrs by MTT assay; assay type: functional, cell-based; settings: HT-29, 72 h
How it was run: (§2)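 Seeded at 0.2 × 10⁵ cells/ml, grown 24 h, then exposed 72 h to a range of concentrations (upper limit 30). MTT read-out: formazan dissolved in DMSO, absorbance at 540 nm, growth expressed as percent of DMSO-treated cells.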

[3] = system: PANC-1; experiment: Cytotoxicity against human PANC1 cells after 72 hrs by MTT assay; assay type: functional, cell-based; settings: PANC-1, 72 h; how it was run: as §2
[4] = system: PC-3; experiment: Cytotoxicity against human PC3 cells after 72 hrs by MTT assay; assay type: functional, cell-based; settings: PC-3, 72 h; how it was run: as §2
[5] = system: PC-3; experiment: Induction of apoptosis in human PC3 cells at <1 uM after 96 hrs by morphology analysis; assay type: functional, cell-based
[6] = system: PC-3; experiment: Inhibition of Akt phosphorylation in human PC3 cells at 0.5 uM after 24 hrs by Western blotting relative to beta-actin; assay type: cell-based; how it was run: as §1
[7] = system: HT-29; experiment: Ratio of curcumin IC50 to compound IC50 for human HT-29 cells; assay type: functional
How it was run: (§3)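 Curcumin served as positive control in each incubation, with its growth-inhibition data averaged across experiments.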

[8] = system: PANC-1; experiment: Ratio of curcumin IC50 to compound IC50 for human PANC1 cells; assay type: functional; how it was run: as §3
[9] = system: PC-3; experiment: Ratio of curcumin IC50 to compound IC50 for human PC3 cells; assay type: functional; how it was run: as §3

Mitogen-activated protein kinase; ERK1/ERK2 (Homo sapiens), sequence (P27361 whole entry, looked up): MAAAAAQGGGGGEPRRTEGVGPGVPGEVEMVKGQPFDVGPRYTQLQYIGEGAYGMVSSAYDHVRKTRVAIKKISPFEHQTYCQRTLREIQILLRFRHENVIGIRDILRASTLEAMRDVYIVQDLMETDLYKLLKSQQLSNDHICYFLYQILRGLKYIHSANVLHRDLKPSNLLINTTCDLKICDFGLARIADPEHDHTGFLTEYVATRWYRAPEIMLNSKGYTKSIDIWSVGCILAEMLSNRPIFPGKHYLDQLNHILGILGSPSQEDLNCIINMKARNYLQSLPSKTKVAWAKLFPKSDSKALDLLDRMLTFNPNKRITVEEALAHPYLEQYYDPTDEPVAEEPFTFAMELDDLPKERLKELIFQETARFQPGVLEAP
Mitogen-activated protein kinase; ERK1/ERK2 (Homo sapiens), sequence (P28482 whole entry, looked up): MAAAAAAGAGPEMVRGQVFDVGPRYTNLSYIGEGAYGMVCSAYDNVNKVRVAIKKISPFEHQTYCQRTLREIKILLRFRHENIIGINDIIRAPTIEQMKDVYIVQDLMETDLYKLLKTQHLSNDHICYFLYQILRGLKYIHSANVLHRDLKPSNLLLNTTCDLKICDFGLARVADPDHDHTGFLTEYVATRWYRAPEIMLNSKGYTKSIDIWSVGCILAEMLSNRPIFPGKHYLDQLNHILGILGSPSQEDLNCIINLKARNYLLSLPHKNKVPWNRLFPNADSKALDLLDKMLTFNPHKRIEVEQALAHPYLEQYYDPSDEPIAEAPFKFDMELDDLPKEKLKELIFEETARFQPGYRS

Row | inhibition [1] | SMILES | IC50 [2] [µM] | IC50 [3] [µM] | IC50 [4] [µM] | Activity [5] | inhibition [6] | Ratio IC50 [7] | Ratio IC50 [8] | Ratio IC50 [9]
1 | inactive | COc1cc(/C=C/C(=O)CC(=O)/C=C/c2ccc(O)c(OC)c2)ccc1O [CURCUMIN] | 18.7 | 23.7 | 19.4 | inactive | inactive | – | – | –
2 | Active | COc1cc(/C=C2\COC/C(=C\c3cc(OC)c(OC)c(OC)c3)C2=O)cc(OC)c1OC | 0.16 | 0.52 | 0.27 | Active | Active | 117 | 46 | 72
3 | Active | O=C1/C(=C/c2cccnc2)CSC/C1=C\c1cccnc1 | 0.79 | 0.51 | 0.96 | Active | inactive | 27 | 45 | 21
4 | Active | O=C1/C(=C/c2ccccn2)CSC/C1=C\c1ccccn1 | 0.76 | 0.7 | 0.52 | Active | inactive | 21 | 21 | 21
5 | – | O=C1C(=Cc2ccc(O)cc2)CSCC1=Cc1ccc(O)cc1 | 4.27 | 12 | 8.23 | – | – | – | – | –
6 | – | COc1ccc(C=C2CSCC(=Cc3ccc(OC)cc3)C2=O)cc1 | 7.93 | 10.9 | 8.46 | – | – | – | – | –
7 | – | COc1cc(/C=C2\COC/C(=C\c3cc(OC)c(O)c(OC)c3)C2=O)cc(OC)c1O | 1.44 | 1.72 | 0.91 | – | – | – | – | –
8 | – | O=C(/C=C/c1ccc(O)cc1)/C=C/c1ccc(O)cc1 | 9.38 | 13.6 | 9.68 | – | – | – | – | –
9 | – | O=C1/C(=C/c2ccncc2)CC/C1=C\c1ccncc1 | 7.58 | 7.88 | 5.58 | – | – | – | – | –
10 | – | COc1cc(/C=C/C(=O)/C=C/c2cc(OC)c(O)c(OC)c2)cc(OC)c1O | 2.24 | 2.23 | 3.41 | – | – | – | – | –
11 | – | O=C1/C(=C/c2ccsc2)CSC/C1=C\c1ccsc1 | 6.75 | 7.49 | 4.13 | – | – | – | – | –
12 | – | COc1ccc(/C=C2\COC/C(=C\c3ccc(OC)c(OC)c3OC)C2=O)c(OC)c1OC | 2.45 | 2.67 | 2.74 | – | – | – | – | –
13 | Active | COc1cc(C=C2CSCC(=Cc3cc(OC)c(OC)c(OC)c3)C2=O)cc(OC)c1OC | 0.26 | 0.7 | 0.28 | Active | inactive | 72 | 34 | 69
14 | – | O=C1/C(=C/c2ccc(Br)cc2)CCC/C1=C\c1ccc(Br)cc1 | 9.19 | 12.2 | 13.6 | – | – | – | – | –
15 | – | O=C1/C(=C/c2ccncc2)CCC/C1=C\c1ccncc1 | 2.35 | 2.18 | 2.12 | – | – | – | – | –
16 | – | O=C1/C(=C/c2ccc(O)cc2)COC/C1=C\c1ccc(O)cc1 | 3.86 | 11.1 | 7.28 | – | – | – | – | –

Row | inhibition [1] | SMILES | IC50 [2] [µM] | IC50 [3] [µM] | IC50 [4] [µM] | Activity [5] | inhibition [6] | Ratio IC50 [7] | Ratio IC50 [8] | Ratio IC50 [9]
17 | – | O=C1/C(=C/c2ccc(Cl)cc2)CNC/C1=C\c1ccc(Cl)cc1 | 6.33 | 3.73 | 3.63 | – | – | – | – | –
18 | – | O=C1/C(=C/c2ccsc2)CC/C1=C\c1ccsc1 | 19.7 | 27.9 | 23 | – | – | – | – | –
19 | – | O=C1/C(=C/c2cccnc2)CCC/C1=C\c1cccnc1 | 1.99 | 2.5 | 2.16 | – | – | – | – | –
20 | – | O=C1/C(=C/c2ccncc2)COC/C1=C\c1ccncc1 | 4.17 | 2.96 | 1.83 | – | – | – | – | –
21 | – | COc1ccc(/C=C2\CCC/C(=C\c3ccc(OC)c(OC)c3)C2=O)cc1OC | 4 | 4.46 | 5.2 | – | – | – | – | –
22 | – | O=C1/C(=C/c2ccccn2)CC/C1=C\c1ccccn1 | 5.36 | 5.19 | 2.94 | – | – | – | – | –
23 | – | O=C1/C(=C/c2ccsc2)CCC/C1=C\c1ccsc1 | 17.3 | 17.4 | 14.6 | – | – | – | – | –
24 | – | O=C1/C(=C/c2ccc(F)cc2)CCC/C1=C\c1ccc(F)cc1 | 7.56 | 10.4 | 11.9 | – | – | – | – | –
25 | – | O=C1/C(=C/c2ccccn2)COC/C1=C\c1ccccn1 | 3.28 | 3.24 | 1.88 | – | – | – | – | –
26 | – | COc1ccc(/C=C2\CCC/C(=C\c3ccc(OC)cc3)C2=O)cc1 | 13.7 | 15.9 | 12.3 | – | – | – | – | –
27 | – | O=C1/C(=C/c2ccc(O)cc2)CCC/C1=C\c1ccc(O)cc1 | 11.7 | 13.2 | 13.2 | – | – | – | – | –
28 | – | COc1ccc(/C=C2\CC/C(=C\c3ccc(OC)c(OC)c3OC)C2=O)c(OC)c1OC | 19.8 | 22.7 | 18.7 | – | – | – | – | –
29 | – | O=C1/C(=C/c2ccsc2)COC/C1=C\c1ccsc1 | 8.94 | 10.8 | 6.59 | – | – | – | – | –
30 | – | COc1ccc(/C=C2\CC/C(=C\c3ccc(OC)cc3)C2=O)cc1 | 23 | > 30 | 25.8 | – | – | – | – | –
31 | – | COc1cc(/C=C/C(=O)/C=C/c2cc(OC)c(OC)c(OC)c2)cc(OC)c1OC | 1.68 | 3.38 | 4.63 | – | – | – | – | –
32 | – | O=C1/C(=C/c2ccc(F)cc2)CC/C1=C\c1ccc(F)cc1 | 14.4 | 19.7 | 19 | – | – | – | – | –
